5 compounds from ChEMBL document CHEMBL4680095, “Potent Antitumor Activities and Structure Basis of the Chiral β-Lactam Bridged Analogue of Combretastatin A-4 Binding to Tubulin” (J Med Chem, 2016) can be followed below.

One data set concerns MDA-MB-231. Put plainly: Growth inhibition of human MDA-MB-231 cells. It counts as functional, cell-based.
For the next data set, the system named is SK-OV-3. Put plainly: Growth inhibition of human SK-OV-3 cells. Type of data set: functional, cell-based.
Another data set has as its system HeLa. Briefly: Growth inhibition of human HeLa cells. It counts as functional, cell-based.
The nature of data set [1]: Inhibition of pig brain tubulin polymerization incubated for 20 mins by spectrophotometry. It counts as tissue-based, Sus scrofa.
Data set [2] concerns A2780. Briefly: Growth inhibition of human A2780 cells. Type of data set: functional, cell-based.
A short description of data set [3]: Toxicity in Balb/C mouse. The following applies: in vivo.
A short description of data set [4]: Toxicity in Balb/C mouse xenografted with human A2780 cells assessed as induction of body weight loss at 12.5 mg/kg, ip dosed once every 2 days. Type of data set: organism-based. The following applies: in vivo, 48 h, time 2 day. The method in brief: (§1)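 Xenograft model built by subcutaneous inoculation of A2780 cells into female Balb/C nude mice, then treated at 12.5 mg/kg. Read-outs named per line: tumor growth, main organs examined for abnormalities, body weight monitored.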

A short description of data set [5]: Toxicity in Balb/C mouse xenografted with human A2780 cells assessed as induction of abnormalities of visceral organs at 12.5 mg/kg, ip dosed once every 2 days. Type of data set: organism-based. The following applies: in vivo, 48 h, time 2 day. In outline:
as §1

Data set [6] concerns A2780. Briefly: Antitumor activity against human A2780 cells xenografted in Balb/C mouse assessed as inhibition of tumor growth at 12.5 mg/kg, ip dosed once every 2 days. The note with it: time 2.0 day. Type of data set: functional, organism-based. In outline: as §1

pIC50: −log10 of the molar value. Active and inactive are the calls of the source. The calls are words filed in the database; no cut-off is given here.

For the compound `C=C1C(=O)N(c2cc(OC)c(OC)c(OC)c2)[C@@H]1c1ccc(OC)c(O)c1`, the pIC50 is less than 5.00 in the data set on MDA-MB-231; 5.46 in the data set with SK-OV-3; 5.26 with HeLa; less than 4.00 in data set [1]; 5.34 with A2780 [2].
On to `COc1cc2c(c(OC)c1OC)-c1ccc(OC)c(=O)cc1[C@@H](NC(C)=O)CC2` [COLCHICINE], for which the LD50 in data set [3] was found to be 4 mg/kg.
Regarding `COc1ccc([C@H]2[C@@H](C)C(=O)N2c2cc(OC)c(OC)c(OC)c2)cc1O`, the pIC50 is 7.25 in the data set on MDA-MB-231; 7.24 in the data set on SK-OV-3; 7.20 with HeLa; 5.46 in data set [1]; 7.51 in the data set on A2780 [2]. Besides, the Activity result in data set [4] and in [5] was “Non-Toxic” each time. Besides, the TGI result with A2780 [6] is “Active”. Further, in data set [3], the LD50 is more than 500 mg/kg.
Turning to `COc1ccc(/C=C\c2cc(OC)c(OC)c(OC)c2)cc1O` [COMBRETASTATIN A4], in data set [1], the pIC50 is 5.88.
Take `C=C1C(=O)N(c2cc(OC)c(OC)c(OC)c2)[C@H]1c1ccc(OC)c(O)c1`: the pIC50 in the data set on MDA-MB-231 is 6.51; in the data set on SK-OV-3, 6.94; in the data set on HeLa, 6.61; in data set [1], 5.18; in the data set on A2780 [2], 6.94.
